In article PMC4990137 (ACS chemical biology, 2016):
pKd: −log10 of the molar value.

What was measured:
[1] = biological target: T1, LTBP1 (Rhodnius prolixus, UniProt Q7YT09); test: isothermal titration calorimetry, single-site fit; format: binding
T1 sequence (Q7YT09 18-173): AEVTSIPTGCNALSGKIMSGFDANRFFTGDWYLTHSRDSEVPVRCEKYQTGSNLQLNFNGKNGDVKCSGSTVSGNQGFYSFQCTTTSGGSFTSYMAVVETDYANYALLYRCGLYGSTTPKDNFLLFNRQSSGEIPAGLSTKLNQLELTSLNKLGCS

[2] = biological target: T2, LTBP1 (Rhodnius prolixus, UniProt Q7YT09, Y131A); test: isothermal titration calorimetry, single-site fit; format: binding
T2 sequence (Q7YT09 18-173 Y131A): T1 sequence (Q7YT09 18-173)
How it was run: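 Titrated by ITC at 30 °C in 20 mM Tris HCl, pH 7.5, 150 mM NaCl, with 2 µM protein in the cell and 10 µL injections of ligand. Eicosanoid ligand solutions were prepared by removing ethanol and sonicating with buffer. Injection enthalpies were fitted to a single-site binding model.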

Row | pKd [1] | SMILES | pKd [2]
1 | 6.62 | CCCCC/C=C\C[C@@H](O)/C=C/C=C/C=C\[C@@H](O)CCCC(=O)O [LTB4] | –
2 | – | CCCCC/C=C\C\C=C/C=C/C=C/[C@@H](SC[C@H](NC(=O)CC[C@H](N)C(=O)O)C(=O)NCC(=O)O)[C@@H](O)CCCC(=O)O [LTC4] | 7.32
3 | – | CCCCC/C=C\C\C=C/C=C/C=C/[C@@H](SC[C@H](N)C(=O)NCC(=O)O)[C@@H](O)CCCC(=O)O [LTD4] | 7.32
4 | 8.67 | CCCCC/C=C\C\C=C/C=C/C=C/[C@@H](SC[C@H](N)C(=O)O)[C@@H](O)CCCC(=O)O [LTE4] | –
